# Screening results: PubChem BioAssay, Johns Hopkins Ion Channel Center
# Compounds with a hit are over-represented: about 3.7% of the library has one in this group of screens.
# KCNK3 inh: human KCNK3 channel inhibition, primary screen | CHO-KCNK3 thallium flux, FluxOR fluorescence; stronger effect = lower value | B-score at 10 µM | 0.84% of 340,000 active;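 active means B-score under library mean minus 4 SD, starting fluorescence ratio at most library mean plus 5 SD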;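 further: more negative B-score means stronger inhibition of thallium flux through KCNK3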
# Target sequence (O14649 whole entry, looked up): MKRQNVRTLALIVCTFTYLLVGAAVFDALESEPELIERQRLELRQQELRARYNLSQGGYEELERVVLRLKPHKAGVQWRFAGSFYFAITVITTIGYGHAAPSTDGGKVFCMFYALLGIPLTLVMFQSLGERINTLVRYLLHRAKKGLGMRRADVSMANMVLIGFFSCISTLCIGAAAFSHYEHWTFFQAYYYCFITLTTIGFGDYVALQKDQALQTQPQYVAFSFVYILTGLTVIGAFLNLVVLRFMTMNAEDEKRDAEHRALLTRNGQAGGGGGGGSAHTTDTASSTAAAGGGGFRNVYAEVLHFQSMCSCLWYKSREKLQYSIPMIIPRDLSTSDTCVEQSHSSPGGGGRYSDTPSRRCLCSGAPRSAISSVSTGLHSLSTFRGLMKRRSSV
# KCNQ1 pot: human KCNQ1 channel potentiation or activation | CHO-K1 KCNQ1, thallium flux FluxOR fluorescence; stronger effect = higher value | B-score at 10 µM | 0.35% of 310,000 active | AID 2648;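 active means fluorescence ratio B-score, a plate-corrected score, at least three library SD, with initial intensity B-score within 5 SD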
#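 Assay system: stable KCNQ1 CHO-K1 line; medium: assay buffer, equal DMSO in all wells; timing: 90 min dye loading and 20 min compound exposure, both at room temperature; technique: kinetic FluxOR thallium fluorescence, 10-s 1-Hz baseline, 110-s post-stimulus read; read-out basis: B score of baseline-normalized fluorescence ratio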
# Kir21 block: Kir2.1 (mouse) channel inhibition. P35561. HEK293-Kir2.1, FluxOR thallium flux fluorescence; stronger effect = lower value. B-score at 10 µM. 0.85% of 310,000 active. AID 1672;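 active means fluorescence ratio B-score at or below minus 3 SD of library scores, with starting-brightness B-score within 2 SD, cut at about -4.2 in these data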;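 further: channel flux triggered by added potassium and thallium sulfate stimulus; B-score of peak minus minimum fluorescence over baseline after thallium stimulus; more negative B-score means stronger Kir2.1 block with less thallium influx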
# KCNK9 inh: inhibitors of human KCNK9 two-pore domain potassium channel; Q9NPC2; 1.2% of 310,000 active; AID 488922; HEK293 KCNK9, FluxOR thallium flux fluorescence; stronger effect = lower value; B-score at 10 µM;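 active means ratio B-score over 3 SD below the library mean, with starting fluorescence within 5 SD of its mean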;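 further: negative B-score means less thallium flux so channel inhibition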
# KCNQ1 block: human KCNQ1 channel inhibition; 1.3% of 310,000 active; P51787; AID 2642; B-score at 10 µM; CHO-K1 KCNQ1, FluxOR thallium flux fluorescence; stronger effect = higher value;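 active means compounds whose thallium flux B-score, printed positive for inhibition, exceeds three library SD while starting fluorescence stays within three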;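 further: channel opened by potassium depolarization with thallium stimulus after 20 min compound exposure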
# hERG protect: shields human hERG channel from block by proarrhythmic agents; Q12809; CHO-hERG, FluxOR thallium flux, dofetilide IC70 present; activation (rescue from dofetilide block), less the hit threshold, % at 10 µM; 0.51% of 310,000 active; AID 1511;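 active means activation above the mean of controls blocked by dofetilide plus 5 SD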;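 further: thallium influx through hERG after potassium depolarization seen as dye fluorescence rise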
# Active calls of the source: *; i = inactive; · = no result shown.
SMILES,KCNK3 inh,KCNQ1 pot,Kir21 block,KCNK9 inh,KCNQ1 block,hERG protect
COC(=O)c1ccccc1Oc1nc(Cl)cc(OC)n1,i,i,0.98,i,i,-5
CN(C)S(=O)(=O)c1cccc(NC(=S)NC23CC4CC(CC(C4)C2)C3)c1,i,i,-0.17,i,i,-1
CC(NC(=O)/C(C#N)=C/c1ccc(Cl)c([N+](=O)[O-])c1)c1ccccc1 (centres undefined),·,i,-5.5*,i,i,-18
Cc1cc(-c2ccc(S(=O)(=O)N3CCN(C)CC3)s2)on1,i,i,-0.89,i,i,-5
O=C(CSc1ccccc1)N(c1ccc(Br)cc1)c1nccs1,i,i,-5.2*,i,i,-8
Cc1nc(NC(=S)NC(=O)c2cccs2)ccc1Br,i,13*,-2.6,i,i,-6
O=[N+]([O-])c1cc(-c2nnc(C34CC5CC(CC(C5)C3)C4)o2)cc([N+](=O)[O-])c1,i,i,1.2,i,i,-6
CCC(=O)N(CCc1ccccc1)Cc1cc2cc3c(cc2[nH]c1=O)OCO3,i,i,0.01,i,i,-11
Cc1cccc(OCCC(=O)Nc2ccc(C)c(S(=O)(=O)N3CCOCC3)c2)c1,i,·,·,·,·,·
CCC1=NN2C(=N)/C(=C/c3cc(C)n(Cc4ccccc4)c3C)C(=O)N=C2S1,i,i,0.13,i,i,-8
Cc1ccc2nnnc(-c3ccccc3)c2c1,i,i,-1.1,i,i,-6
COc1ccc2nc(NCCO)[nH]c2c1,i,i,-0.07,i,i,1
COc1ccc(Cl)cc1S(=O)(=O)N1CCN=C1Cc1ccccc1,i,i,-5.1*,i,i,-10
Clc1ccccc1OCCN1CCCCC1,i,i,0.04,i,i,-3
COc1ccc(S(=O)(=O)NCc2ccc(F)cc2)cc1OC,i,i,1.2,i,i,-3
c1ccc2c3c([nH]c2c1)C(C1CCCCC1)N(Cc1ncc[nH]1)CC3 (centres undefined),i,i,-4.6*,i,i,-10
COC(=O)C1=C(C)N(Cc2ccc(C)cc2)C(=O)/C1=C\c1cc(OC)c(OC)c(OC)c1,i,i,-0.7,-6.6*,i,-14
Cc1ccc(-n2cccc2/C=C2/C(=N)N3C(=NC2=O)SN=C3S(C)(=O)=O)cc1,i,i,1.6,i,10*,-22
CCCCCCc1cc2cc(-c3nnc(-c4cc(OC)c(OC)c(OC)c4)o3)c(=O)oc2cc1O,·,i,-3.9,i,15*,-10
Cc1cccc(C(=O)N=c2sccn2C)c1[N+](=O)[O-],i,i,0.54,i,i,-7
CCOC(=O)C1CCN(S(=O)(=O)c2ccc(NC(=O)c3ccco3)cc2)CC1,i,i,0.55,i,i,-11
Cc1cccc(/C=C2/S/C(=N/N=C3\CC4CCC3(C)C4(C)C)NC2=O)c1 (centres undefined),i,18*,0.73,i,i,14*
Fc1ccc2nc(Nc3nc4c(F)cccc4s3)sc2c1,i,46*,1.4,i,i,0
Cc1ccc2cc(C)c(SCC(=O)NCC3CCCO3)nc2c1 (centres undefined),i,i,-4.3*,i,i,-6
Cc1ccc(-n2cc(-c3ccc([N+](=O)[O-])cc3)[nH]c2=S)c(C)c1,i,i,0.03,i,i,7.2*
COc1ccc(Cn2nnnc2C(C(C)C)N(Cc2ccco2)Cc2cccs2)cc1 (centres undefined),i,i,-1.1,-7.6*,i,-8
CC(CNC(=O)CCC(=O)N1CCOc2ccc(Cl)cc21)c1ccccc1 (centres undefined),i,i,-0.41,i,i,-14
O=C(OCc1ccccc1)c1cccc(-c2nnc(-c3ccccc3)o2)c1,i,i,-0.52,i,i,-34
OCCn1c(SCCOc2ccccc2)nc2ccccc21,i,i,-0.61,i,i,-8
Cc1ccc(CNC(=O)N2CCN(c3ccc(C)cc3)CC2)cc1,i,i,0.01,i,i,-8
